Experiment [1] concerns MDA-MB-231. As to the kind of experiment: Induction of apoptosis in human MDA-MB-231 cells assessed as early apoptotic cells at 1.25 uM after 24 hrs by Annexin V-FITC/propidium iodide staining based flow cytometry (reference value: 2.1%). The experiment is classed as functional. For orientation: In flow cytometry, cells or beads pass a laser one at a time.
The test system of another experiment is K562. As to the kind of experiment: Antiproliferative activity against human K562 cells after 48 hrs by MTT assay. Format: functional, cell-based. The following applies: K562, 48 h. An outline of the steps:
(§1)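 MTT assay on human cancer lines held at 37 °C, 95% humidity, 5% CO2. Cells were exposed to compounds at 20.0–0.5 μM for 48 h, then washed twice with PBS. MTT (5 mg mL–1 in PBS) was added for 4 h at 37 °C, the formazan was dissolved in DMSO, and A490 was read. IC50 comes from replicate wells over three independent experiments.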

The subject of experiment [2] is MDA-MB-231. Description: Induction of apoptosis in human MDA-MB-231 cells after 24 hrs by Annexin V-FITC/propidium iodide staining based flow cytometry. The experiment is classed as functional, cell-based.
Experiment [3] concerns MDA-MB-231. As to the kind of experiment: Induction of apoptosis in human MDA-MB-231 cells assessed as late apoptotic cells at 1.25 uM after 24 hrs by Annexin V-FITC/propidium iodide staining based flow cytometry (reference value: 1.9%). The experiment is classed as functional.
Experiment [4] has as its system MDA-MB-231. Description: Induction of apoptosis in human MDA-MB-231 cells assessed as live cells at 1.25 uM after 24 hrs by Annexin V-FITC/propidium iodide staining based flow cytometry (reference value: 95.7%). The experiment is classed as functional.
For experiment [5], the system named is MDA-MB-231. Description: Induction of apoptosis in human MDA-MB-231 cells assessed as decrease in Bcl2 expression at 2.5 uM after 24 hrs by Western blot analysis. The experiment is classed as functional, cell-based. An outline of the steps:
(§2)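 MDA-MB-231 cells were treated at 2.5 μM for 24 h and lysed in RIPA buffer. Protein was resolved on 10% SDS-PAGE, transferred to PVDF, and blocked in 5% BSA for 2 h at RT. Primary antibodies were applied overnight at 4 °C and HRP-conjugated secondary antibodies for 2 h at RT. Bands were detected by ECL, with β-actin as the loading reference.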
On the technique in general: In western blotting, separated proteins are transferred to a membrane and probed.

Experiment [6] deals with MDA-MB-231. Description: Induction of apoptosis in human MDA-MB-231 cells assessed as necrotic cells at 2.5 uM after 24 hrs by Annexin V-FITC/propidium iodide staining based flow cytometry (reference value: 0.3%). Format: functional.
The subject of experiment [7] is MDA-MB-231. As to the kind of experiment: Induction of apoptosis in human MDA-MB-231 cells assessed as live cells at 2.5 uM after 24 hrs by Annexin V-FITC/propidium iodide staining based flow cytometry (reference value: 95.7%). The experiment is classed as functional.
Experiment [8] deals with MDA-MB-231. Description: Antiproliferative activity against human MDA-MB-231 cells after 48 hrs by MTT assay. Format: functional, cell-based. Particulars: MDA-MB-231, 48 h. The procedure, abridged: as §1
Experiment [9] concerns MDA-MB-231. As to the kind of experiment: Induction of apoptosis in human MDA-MB-231 cells assessed as increase in cleaved PARP expression at 2.5 uM after 24 hrs by Western blot analysis. Format: functional, cell-based. An outline of the steps:
as §2

In another experiment the test system is PC-3. Description: Antiproliferative activity against human PC3 cells after 48 hrs by MTT assay. The experiment is classed as functional, cell-based. Particulars: PC-3, 48 h. The procedure, abridged:
as §1

In experiment [10] the test system is MDA-MB-231. Description: Induction of apoptosis in human MDA-MB-231 cells assessed as increase in Bax expression at 2.5 uM after 24 hrs by Western blot analysis. Format: functional, cell-based. The procedure, abridged:
as §2

A further experiment concerns L02. Description: Cytotoxicity against human HL7702 cells after 48 hrs by MTT assay. Format: cell-based. The following applies: L02, 48 h. The procedure, abridged:
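Normal human liver HL7702 cells were assessed by MTT assay, with formazan absorbance as the read-out, to give an IC50 for cytotoxicity.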

A short description of experiment [11]: Antiproliferative activity against human WM9 cells after 48 hrs by MTT assay. Format: functional, cell-based. The following applies: WM9, 48 h. The procedure, abridged: as §1
(In general: Tetrazolium assays rely on reduction of a dye to a coloured formazan, in cell work by metabolically active cells.)

Experiment [12] deals with MDA-MB-231. As to the kind of experiment: Induction of apoptosis in human MDA-MB-231 cells assessed as late apoptotic cells at 2.5 uM after 24 hrs by Annexin V-FITC/propidium iodide staining based flow cytometry (reference value: 1.9%). The experiment is classed as functional.
In experiment [13] the test system is MDA-MB-231. As to the kind of experiment: Induction of apoptosis in human MDA-MB-231 cells assessed as early apoptotic cells at 2.5 uM after 24 hrs by Annexin V-FITC/propidium iodide staining based flow cytometry (reference value: 2.1%). The experiment is classed as functional.
A further experiment deals with HEL. As to the kind of experiment: Antiproliferative activity against HEL cells after 48 hrs by MTT assay. Format: functional, cell-based. The following applies: Homo sapiens. An outline of the steps:
as §1

The test system of experiment [14] is MDA-MB-231. Description: Induction of apoptosis in human MDA-MB-231 cells assessed as necrotic cells at 1.25 uM after 24 hrs by Annexin V-FITC/propidium iodide staining based flow cytometry (reference value: 0.3%). The experiment is classed as functional.
Experiment [15] concerns MDA-MB-231. As to the kind of experiment: Induction of apoptosis in human MDA-MB-231 cells assessed as decrease in Bcl-xl expression at 2.5 uM after 24 hrs by Western blot analysis. Format: functional, cell-based. The procedure, abridged:
as §2

Active and inactive are the calls of the source. The calls are words filed in the database; no cut-off is given here.

As for `COc1cc(NS(=O)(=O)c2ccc3ccccc3c2)c2cc1Oc1ccc(cc1)C[C@H]1c3cc(c(OC)cc3CCN1C)Oc1c(OC)c(OC)cc3c1[C@H](C2)N(C)CC3`, the Activity with MDA-MB-231 [1] was 3.8%; in the experiment with MDA-MB-231 [2] it was “Dose-dependent effect”; in the experiment with MDA-MB-231 [3] it was 9.6%; in the experiment with MDA-MB-231 [4] it was 85.9%; in the experiment with MDA-MB-231 [6], 1.5%; in the experiment with MDA-MB-231 [7] it was 42.6%. Further, the Activity with MDA-MB-231 [12] worked out at 27.2%; in the experiment with MDA-MB-231 [13], 28.6%; in the experiment on MDA-MB-231 [14], 0.7%. For the same molecule, the IC50 with K562 came out at 1680 nM; with MDA-MB-231 [8] it was 1.18 µM; with PC-3 it was 3.96 µM; with L02 it was 14.4 µM; in experiment [11], 4.74 µM; in the experiment on HEL, 2330 nM. The result with MDA-MB-231 [5], in the experiment on MDA-MB-231 [9], in the experiment on MDA-MB-231 [10] and in the experiment on MDA-MB-231 [15] was Active.

Take `COc1cc(NS(=O)(=O)c2cccc3cccnc23)c2cc1Oc1ccc(cc1)C[C@H]1c3cc(c(OC)cc3CCN1C)Oc1c(OC)c(OC)cc3c1[C@H](C2)N(C)CC3`: the IC50 was 1390 nM with K562; 6.26 µM in the experiment with MDA-MB-231 [8]; 4.3 µM in the experiment with PC-3; 12.7 µM in the experiment on L02; 4.53 µM in [11]; 2850 nM with HEL.

Consider `CCCS(=O)(=O)Nc1cc(OC)c2cc1C[C@H]1c3c(cc(OC)c(OC)c3Oc3cc4c(cc3OC)CCN(C)[C@H]4Cc3ccc(cc3)O2)CCN1C`, for which the IC50 with K562 worked out at 4140 nM; in the experiment with MDA-MB-231 [8] it was 5.12 µM; with PC-3, 6.64 µM; in the experiment on L02, 12.5 µM; in experiment [11], 4.03 µM; with HEL, 6000 nM.

Consider `COc1cc(NS(=O)(=O)c2ccc(Cl)cc2)c2cc1Oc1ccc(cc1)C[C@H]1c3cc(c(OC)cc3CCN1C)Oc1c(OC)c(OC)cc3c1[C@H](C2)N(C)CC3`, for which the IC50 with K562 was 2670 nM; with MDA-MB-231 [8], 4.81 µM; in the experiment on PC-3 it was 2.97 µM; with L02, 17.1 µM; in experiment [11], 3.73 µM; in the experiment on HEL, 2590 nM.

For orientation: IC50 means the concentration at which inhibition is half-maximal. Read a high IC50 as weaker potency.
